Results: PMC5824357 (RNA, 2018)
Read-outs that look alike come from different tables or passages of the source. Ends that are not written are not given here. λN = λN tag that binds BoxB hairpins, for tethering; HA = not defined here

Key:
[1] = target: Dm CN9BD–CAF40 complex (Drosophila melanogaster) (UniProt Q7JVP2); test: ITC
[2] = system: F-Luc-5BoxB mRNA; test: Tethering assay in S2 cells, F-Luc-5BoxB reporter; type: cell-based, Drosophila melanogaster; conditions: for repression/degradation activity in tethering: λN-HA-tagged, S2 cells, harvested 3 days after transfection
[3] = system: F-Luc-5BoxB-A95C7-HhR; test: Tethering assay in S2 cells, F-Luc-5BoxB-A95C7-HhR reporter; type: cell-based, Drosophila melanogaster
[4] = target: T1, Hs CAF40 (ARM domain, residues R19–E285) (human, UniProt Q92600 19-285); test: crystal structure
T1 sequence (Q92600 19-285): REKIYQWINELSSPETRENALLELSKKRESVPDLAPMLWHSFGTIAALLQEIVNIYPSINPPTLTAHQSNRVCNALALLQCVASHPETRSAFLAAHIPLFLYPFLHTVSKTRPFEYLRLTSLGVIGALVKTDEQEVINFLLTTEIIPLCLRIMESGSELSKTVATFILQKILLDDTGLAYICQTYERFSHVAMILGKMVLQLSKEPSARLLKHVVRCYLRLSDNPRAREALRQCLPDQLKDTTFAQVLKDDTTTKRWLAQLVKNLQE

[5] = target: T2, Hs NOT1 CN9BD–CAF40 complex (human, UniProt A5YKK6;Q92600); test: pull-down
T2 sequence (Q92600 19-285, one chain of several): as the sequence (Q92600 19-285) above

[6] = system: Dm NOT1-CN9BD–CAF40 complex; test: In vitro MBP pull-down, Dm CN9BD–CAF40; type: binding, Drosophila melanogaster; conditions: MBP-tagged proteins, amylose resin, 50 mM HEPES pH 7.5, 200 mM NaCl, 2 mM DTT, 1 h; SDS-PAGE, Coomassie
Summary of the method: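 Proteins were expressed in E. coli BL21 (DE3) Star overnight at 20°C. Tethered-protein constructs carried an N-terminal MBP tag and were purified by amylose resin, anion exchange and gel filtration. MBP (20 µg, negative control) or MBP fusion (40 µg) was incubated 1 h with equimolar purified CCR4–NOT modules plus amylose resin. Beads were washed five times and eluted with 25 mM maltose. Eluates were TCA-precipitated and analysed by SDS-PAGE/Coomassie.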

[7] = target: T1, Hs CAF40 (ARM domain, residues R19–E285); test: crystal structure; remark: listed apart in the source
[8] = target: T2, Hs NOT1 CN9BD–CAF40 complex; test: crystal structure
[9] = target: GST-tagged Hs CAF40 (ARM domain) (human, UniProt Q92600); test: pull-down
Sequence of GST-tagged Hs CAF40 (ARM domain) (Q92600 19-285): as above

## Bam CBM peptide (residues D13–E36) (from UniProt P22745 13-36)
[1]
  Kd: 183 nM

## fragment D13–E36 fused to GST: λN-HA-GST-Bam 13–36 ({λN-HA-GST}-DDQQLDHNFKQMEEHLALMVEGNE; reading uncertain; UniProt P22745 13-36, looked up, fragment)
[2]
  repression/degradation activity in tethering: sufficient to induce the repression and degradation of the F-Luc-5BoxB mRNA to a similar extent as full-length Bam

B1: Bam-N: Bam N-terminal fragment, residues 1–140 (protein, UniProt P22745 1-140, looked up, fragment)
chain: MLNARDVCPEGNDDQQLDHNFKQMEEHLALMVEGNENEDPRKATCEYEDTNEDGATCTSGVLSEIQENFGRLRLCDVTAPLLEFHGLDCLQQIQKRSRHFAFDGSPAKKSRSGGVLVTGPKQKQLQKENVWNRKSKGSAS
[2]; DCP2 knockdown, DCP2 E361Q overexpressed
  F-Luc-5BoxB mRNA degradation in DCP2-depleted cells: impaired
[2]; DCP2 knockdown, DCP2 E361Q overexpressed, F-Luc activity
  F-Luc activity in DCP2-depleted cells: not restored
[2]; NOT1-depleted S2 cells
  F-Luc-5BoxB mRNA degradation after NOT1 depletion: partially suppressed degradation of F-Luc-5BoxB mRNA
[2]
  repression/degradation activity in tethering: retained the activity of the full-length protein
[3]
  repression of deadenylation-resistant reporter: repressed the expression of this reporter in S2 cells

B2: Hs NOT1 CN9BD (residues V1351–L1588) (domain or fragment)
chain: VPPQPQYSYHDINVYSLAGLAPHITLNPTIPLFQAHPQLKQCVRQAIERAVQELVHPVVDRSIKIAMTTCEQIVRKDFALDSEESRMRIAAHHMMRNLTAGMAMITCREPLLMSISTNLKNSFASALRTASPQQREMMDQAAAQLAQDNCELACCFIQKTAVEKAGPEMDKRLATEFELRKHARQEGRRYCDPVVLTYQAERMPEQIRLKVGGVDPKQLAVYEEFARNVPGFLPTNDL
[4]
  binding result: binds

B3: MBP-tagged full-length Bam (natural protein)
chain: MLNARDVCPEGNDDQQLDHNFKQMEEHLALMVEGNENEDPRKATCEYEDTNEDGATCTSGVLSEIQENFGRLRLCDVTAPLLEFHGLDCLQQIQKRSRHFAFDGSPAKKSRSGGVLVTGPKQKQLQKENVWNRKSKGSASADNIEKLPITIEKLHMIGLHGDCLEHNAVLRLMNLFRSLHDHLTADLGFSRQNSMPSDYLFDMPVKSTMPKSLNVRYQLQVLCTKVERFLVQQRRTLEANRHFDFEKYDECDKLLKGFASYLDNFKLLLKPKMRNRNGNSGSNADKFHTQRMERLLIGLRDWIKAAHLSVHVFNWEMDLEHRYSGAMTESHKSLNERAILLSGAELRAAEARGISAEDLFIAQRYKLGGPIYCVLEQHEFLSALIANPETYFPPSVVAICGPQKLGAVSMEQPSASEEEFEETEEVPSSPPRHTGRVPRFRS
[5]
  binding result: binds

B4: ΔCBM: Bam Δ13–36 (protein)
chain: MLNARDVCPEGNNEDPRKATCEYEDTNEDGATCTSGVLSEIQENFGRLRLCDVTAPLLEFHGLDCLQQIQKRSRHFAFDGSPAKKSRSGGVLVTGPKQKQLQKENVWNRKSKGSASADNIEKLPITIEKLHMIGLHGDCLEHNAVLRLMNLFRSLHDHLTADLGFSRQNSMPSDYLFDMPVKSTMPKSLNVRYQLQVLCTKVERFLVQQRRTLEANRHFDFEKYDECDKLLKGFASYLDNFKLLLKPKMRNRNGNSGSNADKFHTQRMERLLIGLRDWIKAAHLSVHVFNWEMDLEHRYSGAMTESHKSLNERAILLSGAELRAAEARGISAEDLFIAQRYKLGGPIYCVLEQHEFLSALIANPETYFPPSVVAICGPQKLGAVSMEQPSASEEEFEETEEVPSSPPRHTGRVPRFRS
modifications: left off: MBP, N-terminal, kept
[2]
  repression/degradation activity in tethering: sufficient to abolish the repressive activity of Bam
[6]
  interaction in pull-down: abolished the interaction with the Dm CN9BD–CAF40 module in vitro

## DDQQLDHNFKQMEEHLALMVEGNE [Bam CBM peptide (residues D13–E36)]
[7]
  binding result: binds
[8]
  binding result: binds

B5: Bam-C: Bam C-terminal fragment, residues 141–442 (protein, UniProt P22745 141-442, looked up, fragment)
chain: ADNIEKLPITIEKLHMIGLHGDCLEHNAVLRLMNLFRSLHDHLTADLGFSRQNSMPSDYLFDMPVKSTMPKSLNVRYQLQVLCTKVERFLVQQRRTLEANRHFDFEKYDECDKLLKGFASYLDNFKLLLKPKMRNRNGNSGSNADKFHTQRMERLLIGLRDWIKAAHLSVHVFNWEMDLEHRYSGAMTESHKSLNERAILLSGAELRAAEARGISAEDLFIAQRYKLGGPIYCVLEQHEFLSALIANPETYFPPSVVAICGPQKLGAVSMEQPSASEEEFEETEEVPSSPPRHTGRVPRFRS
[2]
  repression/degradation activity in tethering: strongly impaired

## DDQQLDHNFKQMEEHLALMVEGNE (domain or fragment) [MBP-tagged Bam CBM]
[5]
  binding result: binds
[9]
  binding result: binds
